A short description of data set [1]: Half life in Sprague-Dawley rat at 1.0 mg/kg, iv. On the set-up: dose 1 mg/kg, route intravenous. Conditions: in vivo. The data set is classed as ADME, organism-based.
A further data set has as its target Cathepsin S (Homo sapiens, UniProt P25774). Put plainly: Inhibition of human recombinant cathepsin S by fluorescence assay. The method, boiled down: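 Recombinant human Cat S, fluorometric readout using Z-Leu-Leu-Arg-AMC substrate; IC50 reported.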
A short description of data set [2]: Cmax in Sprague-Dawley rat at 1.0 mg/kg, po. Format: ADME, organism-based. Also noted: dose 1 mg/kg, route oral. Conditions: in vivo.
Data set [3] deals with Cathepsin S (Mus musculus) (UniProt O70370). Kind of data set: Inhibition of cathepsin S in mouse splenocytes assessed as MHC2 associated invariant chain degradation at 1 uM. The data set is classed as cell-based. The method, boiled down: (§1)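 Cellular secondary assay in mouse splenocytes; degradation of MHC class II associated invariant chain monitored after compound exposure at a single concentration.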

A further data set addresses Procathepsin L (Homo sapiens, UniProt P07711). Put plainly: Inhibition of human recombinant cathepsin L by fluorescence assay. Put shortly: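 Recombinant human Cat L measured fluorometrically with Z-Phe-Arg-AMC as substrate; IC50 reported.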
A short description of data set [4]: AUC in Sprague-Dawley rat at 1.0 mg/kg, po. Format: ADME, organism-based. On the set-up: dose 1 mg/kg, route oral. Conditions: plasma.
Data set [5] is described as follows: Oral bioavailability in Sprague-Dawley rat at 3.0mg/kg, po. The data set is classed as ADME, organism-based. Conditions: in vivo, 3 mg/kg.
Another data set has as its target T1, Cathepsin K (Homo sapiens, UniProt P43235).
T1 sequence (P43235 whole entry): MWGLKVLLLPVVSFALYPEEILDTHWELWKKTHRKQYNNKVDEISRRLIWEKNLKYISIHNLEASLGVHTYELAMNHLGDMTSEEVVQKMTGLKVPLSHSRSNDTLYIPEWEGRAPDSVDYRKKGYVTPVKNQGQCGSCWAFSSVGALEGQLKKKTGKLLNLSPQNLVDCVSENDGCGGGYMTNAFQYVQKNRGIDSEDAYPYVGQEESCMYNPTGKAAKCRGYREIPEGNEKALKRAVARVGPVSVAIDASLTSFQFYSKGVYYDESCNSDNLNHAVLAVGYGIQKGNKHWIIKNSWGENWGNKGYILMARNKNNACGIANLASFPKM
Put plainly: Inhibition of human recombinant cathepsin K by fluorescence assay. Put shortly:
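Fluorometric assay with recombinant human Cat K; Z-Phe-Arg-AMC substrate; IC50 determined.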

Data set [6] in a line: Plasma clearance in Sprague-Dawley rat at 1.0 mg/kg, iv or 3.0 mg/kg, po. The data set is classed as ADME, organism-based.
A short description of data set [7]: Plasma clearance in Sprague-Dawley rat at 1.6 mg/kg, iv or 4.0 mg/kg, po. The data set is classed as ADME, organism-based.
A short description of data set [8]: Half life in Sprague-Dawley rat at 1.6 mg/kg, iv. Format: ADME, organism-based. Also noted: dose 1.6 mg/kg, route intravenous. Conditions: in vivo.
The nature of data set [9]: Oral bioavailability in Sprague-Dawley rat at 4.0 mg/kg, po. Conditions: in vivo. The data set is classed as ADME, organism-based.
Data set [10] concerns the target Cathepsin S (Mus musculus) (UniProt O70370). Put plainly: Inhibition of cathepsin S in mouse splenocytes assessed as MHC2 associated invariant chain degradation at 10 uM. Format: cell-based. The method, boiled down: as §1

31 compounds from ChEMBL document CHEMBL1155066, “Discovery of selective and nonpeptidic cathepsin S inhibitors” (Bioorg Med Chem Lett, 2008) can be followed below.

The structures appear in SMILES notation. Calls of active or inactive are those of the source. No cut-off for these calls is given here.

Sequence of Procathepsin L (P07711 whole entry): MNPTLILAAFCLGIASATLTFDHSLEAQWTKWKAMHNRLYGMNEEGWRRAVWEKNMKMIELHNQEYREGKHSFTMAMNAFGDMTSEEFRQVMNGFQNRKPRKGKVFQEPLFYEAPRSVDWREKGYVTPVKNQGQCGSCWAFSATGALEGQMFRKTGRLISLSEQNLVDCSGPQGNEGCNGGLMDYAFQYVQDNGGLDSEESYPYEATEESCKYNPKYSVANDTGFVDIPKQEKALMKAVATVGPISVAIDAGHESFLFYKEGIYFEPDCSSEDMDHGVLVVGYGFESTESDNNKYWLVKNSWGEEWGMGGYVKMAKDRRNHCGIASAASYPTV
Sequence of Cathepsin S (P25774 whole entry): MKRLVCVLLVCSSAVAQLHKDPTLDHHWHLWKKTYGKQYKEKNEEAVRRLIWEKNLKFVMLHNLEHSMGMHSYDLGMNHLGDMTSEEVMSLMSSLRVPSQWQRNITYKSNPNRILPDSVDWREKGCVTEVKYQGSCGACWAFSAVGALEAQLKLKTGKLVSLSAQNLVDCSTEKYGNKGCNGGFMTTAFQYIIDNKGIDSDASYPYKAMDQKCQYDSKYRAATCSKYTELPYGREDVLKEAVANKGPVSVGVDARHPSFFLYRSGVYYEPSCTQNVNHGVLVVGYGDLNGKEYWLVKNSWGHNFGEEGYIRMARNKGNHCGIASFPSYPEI

Regarding `CC(=O)N1CCN(c2ccc(OCc3cc4cnc(C#N)nc4n3CCC3CCCCC3)cc2)CC1`, the half-life in [1] is 1.2 h. The IC50 on Cathepsin S was 9 nM; at Procathepsin L, > 4000 nM; at Cathepsin K it was > 1500 nM. The Cmax in data set [2] was 34 nM. Also, the result in [3] was Active. In data set [4], this compound displayed an AUC of 0.242 µM·h. In addition, the bioavailability in data set [5] is 47%. This compound gave a clearance in [6] of 66.7 mL/min/kg.
With `CN(Cc1cc2cnc(C#N)nc2n1CCC1CCCCC1)c1ccccc1`, the IC50 was 52 nM on Cathepsin S, > 1000 nM on Procathepsin L and > 1000 nM at Cathepsin K.
Regarding `N#Cc1ncc2cc(CSc3ccncc3)n(CCC3CCCCC3)c2n1`, the IC50 at Cathepsin S was 6 nM; on Procathepsin L, > 1000 nM; on Cathepsin K, 480 nM.
In the case of `N#Cc1ncc2cc(Cc3ccc(Cl)cc3)n(CC3CCCCC3)c2n1`, the IC50 at Cathepsin S was 110 nM; at Procathepsin L, 370 nM; at Cathepsin K it was 6 nM.
Consider `N#Cc1ncc2cc(COc3ccc(C(N)=O)cc3)n(CCC3CCCCC3)c2n1`, for which the values for the 50% inhibitory concentration (IC50) at Cathepsin S, on Procathepsin L and at Cathepsin K were 2 nM, > 1000 nM and 280 nM, respectively. Moreover, in data set [2], the peak level (Cmax) was 25 nM. Also, the AUC in data set [4] is 0.108 µM·h. Moreover, the clearance in [7] is 83.3 mL/min/kg. In data set [8], this compound gave a half-life of 0.7 h. The compound also gave a bioavailability in data set [9] of 21%.
Regarding `CCC(=O)Nc1ccc(OCc2cc3cnc(C#N)nc3n2CCC2CCCCC2)cc1`, the IC50 at Cathepsin S was 12 nM; at Procathepsin L, > 4000 nM; at Cathepsin K, > 1500 nM.
The compound `CC(=O)N1CC=C(c2ccc(OCc3cc4cnc(C#N)nc4n3CCC3CCCCC3)cc2)CC1` showed a half-life in data set [1] of 1.4 h. The 50% inhibitory concentration (IC50) on Cathepsin S is 13 nM; at Procathepsin L, > 1000 nM; on Cathepsin K, > 1000 nM. The same compound gave a maximum concentration (Cmax) in data set [2] of 43 nM. In data set [4], the AUC was 0.346 µM·h. In [5], this compound gave a bioavailability of 38%. Also, in data set [6], the clearance is 41.7 mL/min/kg.
In the case of `N#Cc1ncc2cc(Cc3ccc(Cl)cc3)n(CCC3CCCC3)c2n1`, the IC50 on Cathepsin S turned out to be 7 nM; on Procathepsin L, 260 nM; at Cathepsin K it was 17 nM.
As for `N#Cc1ncc2cc(COc3cccc(C(N)=O)c3)n(CCC3CCCCC3)c2n1`, the IC50 was 7 nM on Cathepsin S, > 1000 nM at Procathepsin L and 390 nM at Cathepsin K.
Turning to `N#Cc1ncc2cc(Cc3ccc(Cl)cc3)n(CCCC3CCCCC3)c2n1`, the half-maximal inhibitory concentration (IC50) is 150 nM on Cathepsin S, > 1000 nM at Procathepsin L and > 1000 nM on Cathepsin K.
Take `CC(C)(C)CCCn1c(Cc2ccc(Cl)cc2)cc2cnc(C#N)nc21`: the half-inhibitory concentration (IC50) at Cathepsin S is 320 nM; at Procathepsin L, > 1000 nM; at Cathepsin K, 100 nM.
In the case of `N#Cc1ncc2cc(Cc3ccc(Cl)cc3)n(CCC3CCCCC3)c2n1`, the 50% inhibitory concentration (IC50) on Cathepsin S was 21 nM; at Procathepsin L it was 320 nM; at Cathepsin K it was 220 nM.
Regarding `CC(=O)Nc1ccc(OCc2cc3cnc(C#N)nc3n2CCC2CCCCC2)cc1`, the IC50 on Cathepsin S was 8 nM; at Procathepsin L, > 1000 nM; on Cathepsin K it was > 1000 nM.
For `N#Cc1ncc2cc(Cc3ccc(Cl)cc3)n(CCC3CCCCCC3)c2n1`, the IC50 was 33 nM on Cathepsin S, 840 nM at Procathepsin L and > 1000 nM on Cathepsin K.
On the same counts, the results for `COc1ccc(Cc2cc3cnc(C#N)nc3n2CCC2CCCCC2)cc1` are 110 nM, > 1000 nM and 280 nM.
The matching figures for `N#Cc1ncc2cc(Cc3ccc(Cl)cc3)n(CCc3ccc(Cl)cc3)c2n1`: 19 nM, 86 nM and > 1000 nM.
With `N#Cc1ncc2cc(CC3CCCCC3)n(CCC3CCCCC3)c2n1`, the IC50 was 140 nM at Cathepsin S and > 1000 nM at Procathepsin L.
Take `CC(=O)N1CCC(c2ccc(OCc3cc4cnc(C#N)nc4n3CCC3CCCCC3)cc2)CC1`: in [1], the half-life was 1.3 h. The values for the IC50 on Cathepsin S, at Procathepsin L and on Cathepsin K were 15 nM, > 1000 nM and > 1000 nM, respectively. In data set [2], this compound gave a Cmax of 17 nM. The exposure (AUC) in data set [4] worked out at 0.103 µM·h. The bioavailability in data set [5] stood at 25%. For the same compound, in data set [6], the clearance was 88.3 mL/min/kg.
Take `N#Cc1ncc2cc(COc3cccc(CCC(=O)O)c3)n(CCC3CCCCC3)c2n1`: the results for the IC50 on Cathepsin S, at Procathepsin L and on Cathepsin K were 6 nM, > 5000 nM and > 5000 nM, respectively. For the same compound, the result in data set [10] was inactive.
Turning to `N#Cc1ncc2cc(COc3ccc(C(=O)O)cc3)n(CCC3CCCCC3)c2n1`, the half-inhibitory concentration (IC50) at Cathepsin S is 16 nM; on Procathepsin L, > 2000 nM; on Cathepsin K it was > 2000 nM. The outcome in [10] was inactive.
As to `N#Cc1ncc2cc(Cc3ccc(Cl)cc3)n(CCc3ccccc3)c2n1`, the concentration for half-maximal inhibition (IC50) on Cathepsin S was found to be 64 nM; at Procathepsin L, 23 nM; at Cathepsin K it was 100 nM.
For the compound `N#Cc1ncc2cc(COc3ccccc3)n(CCC3CCCCC3)c2n1`, the values for the IC50 at Cathepsin S, on Procathepsin L and on Cathepsin K were 10 nM, > 1000 nM and > 1000 nM, respectively.
In the case of `N#Cc1ncc2cc(Cc3ccc(Cl)cc3)n(CCc3cccc(Cl)c3)c2n1`, the half-inhibitory concentration (IC50) at Cathepsin S was 190 nM; on Procathepsin L, 40 nM; at Cathepsin K, > 1000 nM.
On the same counts, the results for `N#Cc1ncc2cc(Cc3ccc(Cl)cc3)n(CCC3CCCCCCC3)c2n1` are 99 nM, > 1000 nM and > 1000 nM.
Take `CC(C)(C)Cn1c(Cc2ccc(Cl)cc2)cc2cnc(C#N)nc21`: the IC50 at Procathepsin L was 96 nM; on Cathepsin K, < 1 nM.
Turning to `N#Cc1ncc2cc(Cc3cccc4ccccc34)n(CCC3CCCCC3)c2n1`, the IC50 on Cathepsin S was determined as 440 nM.
As to `N#Cc1ncc2cc(Cc3ccc(Cl)cc3)n(CCN3CCCCC3)c2n1`, the IC50 on Cathepsin S, at Procathepsin L and on Cathepsin K was > 1000 nM each time.
For the compound `CC(C)(C)CCn1c(Cc2ccc(Cl)cc2)cc2cnc(C#N)nc21`, the IC50 was 2 nM on Cathepsin S, 18 nM at Procathepsin L and < 1 nM at Cathepsin K. Moreover, the result in [3] was Active.
Turning to `CC(C)C[C@@H](NC(=O)N1CCOCC1)C(=O)N[C@@H](/C=C/S(=O)(=O)c1ccccc1)CCc1ccccc1`, in data set [3], the result was Active.
Regarding `N#Cc1ncc2cc(CNc3ccccc3)n(CCC3CCCCC3)c2n1`, the 50% inhibitory concentration (IC50) was 24 nM on Cathepsin S, > 1000 nM at Procathepsin L and > 1000 nM at Cathepsin K.
Consider `N#Cc1ncc2cc(COc3ccccn3)n(CCC3CCCCC3)c2n1`, for which the IC50 on Cathepsin S was found to be 11 nM; at Procathepsin L, 790 nM; on Cathepsin K it was 250 nM.
